Assay results reported in ChEMBL document CHEMBL1938243, “Identification of novel, exosite-binding matrix metalloproteinase-13 inhibitor scaffolds” (Bioorg Med Chem Lett, 2011).
Activity calls are given as the source filed them. No cut-off for these calls is given here.

Legend:
Collagenase 3 [1] = target: T1, Collagenase 3 (Homo sapiens, UniProt P45452); assay: Inhibition of human full length recombinant MMP13 using triple-helical fTHP-15 as substrate at 40 uM after 4 hrs by FRET assay
Outline: (§1)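 Inhibitors tested at 40 μM in a FRET assay with the triple-helical peptide substrate fTHP-15 (exosite-engaging), read as percent inhibition of enzyme activity. Enzyme levels: MMP-1 4 nM; MMP-2, MMP-9 and MMP-14 10 nM each; MMP-8 2 nM; MMP-13 2.3 nM.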

Neutrophil collagenase [2] = target: T2, Neutrophil collagenase (Homo sapiens, UniProt P22894); assay: Inhibition of MMP8 expressed in CHO-K1 cells using triple-helical fTHP-15 as substrate at 40 uM after 4 hrs by FRET assay; outline: as §1
Target sequence in this assay (P22894 101-467 limits assumed): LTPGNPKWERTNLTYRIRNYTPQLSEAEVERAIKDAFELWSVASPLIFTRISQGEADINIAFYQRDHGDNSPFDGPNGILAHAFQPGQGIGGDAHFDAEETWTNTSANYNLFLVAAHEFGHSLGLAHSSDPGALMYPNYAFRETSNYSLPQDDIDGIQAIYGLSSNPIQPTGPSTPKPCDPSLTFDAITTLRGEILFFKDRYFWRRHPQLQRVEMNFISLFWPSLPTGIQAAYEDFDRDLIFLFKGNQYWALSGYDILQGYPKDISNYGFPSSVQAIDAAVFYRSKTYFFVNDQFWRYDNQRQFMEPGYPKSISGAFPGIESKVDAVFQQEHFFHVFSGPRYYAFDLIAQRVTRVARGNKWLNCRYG

[3] = target: Disintegrin and metalloproteinase domain-containing protein 17 (Homo sapiens) (UniProt P78536); assay: Inhibition of TACE at 40 uM
Sequence of Disintegrin and metalloproteinase domain-containing protein 17 (Homo sapiens) (P78536 whole entry, the tested form may be a part): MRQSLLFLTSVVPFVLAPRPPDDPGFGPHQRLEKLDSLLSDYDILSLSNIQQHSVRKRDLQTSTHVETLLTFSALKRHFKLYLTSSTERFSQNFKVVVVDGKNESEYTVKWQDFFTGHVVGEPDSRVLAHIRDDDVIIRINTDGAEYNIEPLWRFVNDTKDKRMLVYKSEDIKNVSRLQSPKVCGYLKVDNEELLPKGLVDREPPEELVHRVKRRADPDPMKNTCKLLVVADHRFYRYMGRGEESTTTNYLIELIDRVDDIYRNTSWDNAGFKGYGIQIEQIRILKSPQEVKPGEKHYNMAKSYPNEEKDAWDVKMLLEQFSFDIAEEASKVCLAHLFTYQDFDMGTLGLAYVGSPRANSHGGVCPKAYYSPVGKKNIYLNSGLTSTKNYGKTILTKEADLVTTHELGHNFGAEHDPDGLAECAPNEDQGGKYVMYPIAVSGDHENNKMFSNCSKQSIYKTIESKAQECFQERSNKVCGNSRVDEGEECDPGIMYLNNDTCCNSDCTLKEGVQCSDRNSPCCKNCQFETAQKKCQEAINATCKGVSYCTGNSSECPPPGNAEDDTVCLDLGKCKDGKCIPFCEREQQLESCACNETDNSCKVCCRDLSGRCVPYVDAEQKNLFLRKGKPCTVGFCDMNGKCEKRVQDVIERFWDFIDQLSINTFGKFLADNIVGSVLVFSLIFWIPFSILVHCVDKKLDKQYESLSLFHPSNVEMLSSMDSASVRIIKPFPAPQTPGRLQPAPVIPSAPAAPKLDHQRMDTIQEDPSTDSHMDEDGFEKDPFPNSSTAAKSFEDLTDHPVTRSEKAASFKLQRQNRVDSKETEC

[4] = target: T3, Interstitial collagenase (Homo sapiens) (UniProt P03956); assay: Inhibition of MMP1 expressed in Escherichia coli using triple-helical fTHP-15 as substrate at 40 uM after 4 hrs by FRET assay; outline: as §1
T3 sequence (whole entry): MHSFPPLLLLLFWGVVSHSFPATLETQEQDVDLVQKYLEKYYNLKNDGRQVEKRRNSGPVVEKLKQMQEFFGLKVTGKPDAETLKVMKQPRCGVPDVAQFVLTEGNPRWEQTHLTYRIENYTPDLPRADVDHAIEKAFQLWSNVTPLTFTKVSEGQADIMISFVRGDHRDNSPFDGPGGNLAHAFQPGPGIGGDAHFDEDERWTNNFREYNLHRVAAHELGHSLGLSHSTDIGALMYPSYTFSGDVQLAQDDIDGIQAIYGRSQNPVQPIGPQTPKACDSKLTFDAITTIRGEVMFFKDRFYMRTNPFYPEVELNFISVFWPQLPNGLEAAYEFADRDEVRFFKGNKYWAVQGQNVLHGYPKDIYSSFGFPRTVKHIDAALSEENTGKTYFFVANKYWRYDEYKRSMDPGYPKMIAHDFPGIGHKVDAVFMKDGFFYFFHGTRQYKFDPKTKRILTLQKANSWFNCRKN

[5] = target: 72 kDa type IV collagenase (Homo sapiens) (UniProt P08253); assay: Inhibition of human MMP2 using triple-helical fTHP-15 as substrate at 40 uM after 4 hrs by FRET assay; outline: as §1
Sequence of 72 kDa type IV collagenase (Homo sapiens) (P08253 110-660 limits assumed): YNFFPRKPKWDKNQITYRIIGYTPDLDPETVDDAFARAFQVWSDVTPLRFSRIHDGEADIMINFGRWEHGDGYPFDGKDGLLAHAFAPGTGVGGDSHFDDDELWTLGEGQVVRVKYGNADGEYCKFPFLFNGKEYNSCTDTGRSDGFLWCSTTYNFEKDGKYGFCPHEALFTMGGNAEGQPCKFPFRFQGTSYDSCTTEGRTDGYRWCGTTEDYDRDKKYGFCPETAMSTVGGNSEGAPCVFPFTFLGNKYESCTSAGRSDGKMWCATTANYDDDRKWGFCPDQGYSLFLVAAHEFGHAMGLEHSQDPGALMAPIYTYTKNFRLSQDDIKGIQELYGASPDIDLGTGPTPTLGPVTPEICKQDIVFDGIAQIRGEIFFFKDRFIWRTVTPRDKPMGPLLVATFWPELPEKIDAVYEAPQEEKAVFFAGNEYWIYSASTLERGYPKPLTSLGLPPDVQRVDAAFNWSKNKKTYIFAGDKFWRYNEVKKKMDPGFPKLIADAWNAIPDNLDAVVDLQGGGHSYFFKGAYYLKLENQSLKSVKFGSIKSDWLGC

[6] = target: Matrix metalloproteinase-9 (Homo sapiens) (UniProt P14780); assay: Inhibition of recombinant MMP9 using triple-helical fTHP-15 as substrate at 40 uM after 4 hrs by FRET assay; outline: as §1
Sequence of Matrix metalloproteinase-9 (Homo sapiens) (P14780 whole entry): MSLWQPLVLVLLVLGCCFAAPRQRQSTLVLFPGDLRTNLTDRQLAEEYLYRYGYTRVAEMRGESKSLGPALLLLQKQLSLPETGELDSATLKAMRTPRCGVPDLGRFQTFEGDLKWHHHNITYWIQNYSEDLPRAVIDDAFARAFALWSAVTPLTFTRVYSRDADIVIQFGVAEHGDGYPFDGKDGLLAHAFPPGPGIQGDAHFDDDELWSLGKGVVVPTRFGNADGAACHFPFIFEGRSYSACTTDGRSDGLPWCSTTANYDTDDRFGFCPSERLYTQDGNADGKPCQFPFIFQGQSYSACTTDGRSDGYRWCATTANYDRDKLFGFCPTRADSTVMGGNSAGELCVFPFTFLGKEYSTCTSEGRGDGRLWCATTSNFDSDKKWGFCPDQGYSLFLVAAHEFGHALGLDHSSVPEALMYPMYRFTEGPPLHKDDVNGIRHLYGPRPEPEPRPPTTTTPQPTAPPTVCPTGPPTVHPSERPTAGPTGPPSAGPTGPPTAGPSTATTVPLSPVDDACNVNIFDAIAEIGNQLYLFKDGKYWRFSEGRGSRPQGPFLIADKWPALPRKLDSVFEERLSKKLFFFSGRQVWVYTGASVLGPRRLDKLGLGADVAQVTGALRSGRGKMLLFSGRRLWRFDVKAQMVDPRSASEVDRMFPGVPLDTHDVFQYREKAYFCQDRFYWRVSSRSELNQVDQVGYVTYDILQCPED

[7] = target: Matrix metalloproteinase-14 (Homo sapiens) (UniProt P50281); assay: Inhibition of MMP14 using triple-helical fTHP-15 as substrate at 40 uM after 4 hrs by FRET assay; outline: as §1
[8] = target: T3, Interstitial collagenase (Homo sapiens); assay: Inhibition of MMP1 expressed in Escherichia coli assessed as residual activity using Knight SSP as substrate at 100 uM after 1.5 to 4 hrs by spectrofluorometric analysis relative to control
[9] = target: 72 kDa type IV collagenase (Homo sapiens) (UniProt P08253); assay: Inhibition of human MMP2 assessed as residual activity using Knight SSP as substrate at 100 uM after 1.5 to 4 hrs by spectrofluorometric analysis relative to control
[10] = target: Stromelysin-1 (Homo sapiens) (UniProt P08254); assay: Inhibition of MMP3 expressed in Escherichia coli assessed as residual activity using Knight SSP as substrate at 100 uM after 1.5 to 4 hrs by spectrofluorometric analysis relative to control
Sequence of Stromelysin-1 (Homo sapiens) (P08254 100-477 limits assumed): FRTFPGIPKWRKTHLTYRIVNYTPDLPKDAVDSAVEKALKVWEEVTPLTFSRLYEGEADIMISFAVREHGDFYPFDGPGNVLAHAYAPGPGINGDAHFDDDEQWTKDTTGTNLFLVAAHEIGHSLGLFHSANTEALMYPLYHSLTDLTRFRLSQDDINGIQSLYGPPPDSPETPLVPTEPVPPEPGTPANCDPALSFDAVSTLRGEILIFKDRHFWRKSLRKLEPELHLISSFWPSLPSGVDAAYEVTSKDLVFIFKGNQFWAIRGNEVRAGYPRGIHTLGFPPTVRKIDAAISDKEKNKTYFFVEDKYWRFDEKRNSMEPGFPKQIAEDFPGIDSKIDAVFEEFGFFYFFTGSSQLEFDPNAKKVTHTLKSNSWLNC

Neutrophil collagenase [11] = target: T2, Neutrophil collagenase; assay: Inhibition of MMP8 expressed in CHO-K1 cells assessed as residual activity using Knight SSP as substrate at 100 uM after 1.5 to 4 hrs by spectrofluorometric analysis relative to control; type: cell-based
Target sequence in this assay (P22894 101-467 limits assumed): as the sequence (P22894 101-467 limits assumed) above

[12] = target: Macrophage metalloelastase (Homo sapiens) (UniProt P39900); assay: Inhibition of MMP12 assessed as residual activity using Knight SSP as substrate at 100 uM after 1.5 to 4 hrs by spectrofluorometric analysis relative to control
Sequence of Macrophage metalloelastase (Homo sapiens) (P39900 106-470 limits assumed): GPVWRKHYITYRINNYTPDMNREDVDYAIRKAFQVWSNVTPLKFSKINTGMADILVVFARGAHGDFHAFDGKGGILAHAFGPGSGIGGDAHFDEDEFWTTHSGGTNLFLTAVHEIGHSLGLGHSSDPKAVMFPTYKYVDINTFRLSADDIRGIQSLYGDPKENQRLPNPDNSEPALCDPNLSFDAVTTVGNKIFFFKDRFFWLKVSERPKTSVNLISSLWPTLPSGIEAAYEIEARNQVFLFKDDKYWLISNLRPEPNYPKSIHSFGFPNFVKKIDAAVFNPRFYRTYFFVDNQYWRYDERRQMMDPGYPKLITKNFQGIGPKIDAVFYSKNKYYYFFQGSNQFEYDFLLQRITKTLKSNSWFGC

Collagenase 3 [13] = target: T1, Collagenase 3; assay: Inhibition of human full length recombinant MMP13 assessed as residual activity using Knight SSP as substrate at 100 uM after 1.5 to 4 hrs by spectrofluorometric analysis relative to control
[14] = target: Matrix metalloproteinase-14 (Homo sapiens) (UniProt P50281); assay: Inhibition of MMP14 assessed as residual activity using Knight SSP as substrate at 100 uM after 1.5 to 4 hrs by spectrofluorometric analysis relative to control
[15] = target: T4, Matrix metalloproteinase-20 (Homo sapiens) (UniProt O60882); assay: Inhibition of MMP20 assessed as residual activity using Knight SSP as substrate at 100 uM after 1.5 to 4 hrs by spectrofluorometric analysis relative to control
T4 sequence (whole entry): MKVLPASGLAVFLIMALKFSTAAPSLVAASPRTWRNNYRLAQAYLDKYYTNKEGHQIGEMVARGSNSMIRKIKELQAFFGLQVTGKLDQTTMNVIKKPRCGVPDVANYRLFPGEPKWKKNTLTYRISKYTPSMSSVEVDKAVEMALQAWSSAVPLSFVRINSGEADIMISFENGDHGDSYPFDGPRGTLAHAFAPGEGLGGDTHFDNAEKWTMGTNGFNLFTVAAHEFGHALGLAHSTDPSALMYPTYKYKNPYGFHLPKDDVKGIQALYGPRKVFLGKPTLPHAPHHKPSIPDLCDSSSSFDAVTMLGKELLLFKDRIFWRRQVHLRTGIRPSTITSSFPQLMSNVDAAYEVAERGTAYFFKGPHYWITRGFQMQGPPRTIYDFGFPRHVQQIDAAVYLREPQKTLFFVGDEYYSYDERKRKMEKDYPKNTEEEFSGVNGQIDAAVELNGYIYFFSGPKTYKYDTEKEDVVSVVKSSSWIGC

Collagenase 3 [16] = target: T1, Collagenase 3; assay: Noncompetitive inhibition of human full length recombinant MMP13 using triple-helical fTHP-15 as substrate by Lineweaver-Burk plot analysis
Outline: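 Single-inhibitor kinetic assay of MMP-13 hydrolysis of the FRET triple-helical peptide fTHP-15, which engages protease exosites. Run to obtain the inhibition constant (Ki) and the inhibition modality, following previously described methods.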

Interstitial collagenase = target: T5, Interstitial collagenase (Homo sapiens, UniProt P03956); assay: Inhibition of MMP1 expressed in Escherichia coli using triple-helical fTHP-15 as substrate after 4 hrs by FRET assay
T5 sequence (P03956 whole entry): T3 sequence (whole entry)

Neutrophil collagenase [17] = target: T2, Neutrophil collagenase; assay: Inhibition of MMP8 expressed in CHO-K1 cells using triple-helical fTHP-15 as substrate after 4 hrs by FRET assay; type: cell-based
Target sequence in this assay (P22894 whole entry, the tested form may be a part): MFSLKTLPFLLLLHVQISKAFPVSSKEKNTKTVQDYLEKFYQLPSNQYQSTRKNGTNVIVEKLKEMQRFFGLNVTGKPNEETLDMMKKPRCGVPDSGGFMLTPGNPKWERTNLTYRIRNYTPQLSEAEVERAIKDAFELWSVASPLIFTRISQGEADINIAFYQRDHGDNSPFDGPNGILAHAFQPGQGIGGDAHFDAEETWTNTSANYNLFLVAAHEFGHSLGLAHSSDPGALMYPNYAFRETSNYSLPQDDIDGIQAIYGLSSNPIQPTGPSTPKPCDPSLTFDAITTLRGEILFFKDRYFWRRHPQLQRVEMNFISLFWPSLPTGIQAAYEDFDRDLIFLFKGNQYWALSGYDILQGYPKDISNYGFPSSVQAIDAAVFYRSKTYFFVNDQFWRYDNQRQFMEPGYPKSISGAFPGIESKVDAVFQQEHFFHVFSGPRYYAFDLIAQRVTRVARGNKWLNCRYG

SMILES: CS(=O)(=O)c1ccc(CSc2nc3c(c(=O)[nH]2)CCC3)cc1
- inhibition (Collagenase 3 [1]): 46.7%

SMILES: CCCc1cc(O)nc(SCc2ccc(Cl)cc2)n1
- inhibition (Collagenase 3 [1]): inactive

SMILES: CCCCSc1nc(O)c2c(n1)CCC2
- inhibition (Collagenase 3 [1]): 17.1%

SMILES: O=C(CSc1nc2c(c(=O)[nH]1)CCC2)c1ccccc1
- inhibition (Collagenase 3 [1]): inactive

SMILES: Nc1cc(O)nc(SCc2ccc(Cl)cc2)n1
- inhibition (Collagenase 3 [1]): 37%

SMILES: Cc1nc(SCc2ccc(Br)cc2)nc(O)c1C
- inhibition (Collagenase 3 [1]): 55.8%
- inhibition (Neutrophil collagenase [2]): 20%

SMILES: Cc1oc(-c2cccc(Cl)c2)cc1CSc1nc2c(c(=O)[nH]1)CCC2
- inhibition (Collagenase 3 [1]): inactive

SMILES: O=C(CSc1nc2c(c(=O)[nH]1)C(Cc1ccccc1)CC2)c1ccccc1 (stereo not given)
- inhibition (Collagenase 3 [1]): 16%

SMILES: Oc1[nH]c(SCc2ccc(Cl)cc2)nc2nncc1-2
- inhibition (Collagenase 3 [1]): inactive

SMILES: O=c1[nH]c(SCc2ccc(OC(F)(F)F)cc2)nc2c1CCC2
- inhibition (Collagenase 3 [1]): 34.4%

SMILES: Cc1ccc(CSc2nc(O)c3c(n2)CCC3)cc1
- inhibition (Collagenase 3 [1]): 67%
- inhibition [3]: inactive
- inhibition [4]: 0%
- inhibition [5]: 19%
- inhibition (Neutrophil collagenase [2]): 0%
- inhibition [6]: 7%
- inhibition [7]: 20%
- Activity [8]: 106%
- Activity [9]: 97.6%
- Activity [10]: 100%
- Activity (Neutrophil collagenase [11]): 106%
- Activity [12]: 77.3%
- Activity (Collagenase 3 [13]): 38.6%
- Activity [14]: 100%
- Activity [15]: 101%

SMILES: C#CCSc1nc2c(c(=O)[nH]1)CCC2
- inhibition (Collagenase 3 [1]): 10.3%

SMILES: O=S(=O)(Nc1cc(O)nc(SCc2ccc(Cl)cc2)n1)c1ccccc1
- inhibition (Collagenase 3 [1]): 31.2%

SMILES: COC(=O)c1ccc(CSc2nc3c(c(=O)[nH]2)CCC3)cc1
- inhibition (Collagenase 3 [1]): 61%
- Ki (Collagenase 3 [16]): 1.53 µM
- inhibition [3]: inactive
- inhibition [4]: 0%
- inhibition [5]: 26%
- inhibition (Neutrophil collagenase [2]): 8%
- inhibition [6]: 16%
- inhibition [7]: 31%
- IC50 (Interstitial collagenase): > 40 µM
- IC50 (Neutrophil collagenase [17]): > 40 µM
- Activity [8]: 102%
- Activity [9]: 84.7%
- Activity [10]: 100%
- Activity (Neutrophil collagenase [11]): 93.8%
- Activity [12]: 80.6%
- Activity (Collagenase 3 [13]): 35.1%
- Activity [14]: 104%
- Activity [15]: 96.4%

SMILES: O=c1[nH]c(SCCCc2ccccc2)nc2c1CCC2
- inhibition (Collagenase 3 [1]): 7.2%

SMILES: Oc1nc(SCc2ccc(Cl)cc2)nc2ccsc12
- inhibition (Collagenase 3 [1]): 36.6%

SMILES: Cc1cccc(CSc2nc(O)c3c(n2)CCCC3)c1
- inhibition (Collagenase 3 [1]): inactive

SMILES: Oc1nc(SCc2ccc(Cl)cc2)nc2ccccc12
- inhibition (Collagenase 3 [1]): inactive

SMILES: O=c1[nH]c(SCc2ccc(Cl)cc2)nc(O)c1Cc1ccccc1
- inhibition (Collagenase 3 [1]): inactive

SMILES: O=c1[nH]c(SCc2coc(-c3cccc(Cl)c3)n2)nc2c1CCC2
- inhibition (Collagenase 3 [1]): inactive

SMILES: O=C(O)c1ccc(CSc2nc3c(c(=O)[nH]2)CCC3)cc1
- inhibition (Collagenase 3 [1]): 2.2%

SMILES: Oc1nc(SCc2ccc(Cl)cc2)nc2c1CCC2
- inhibition (Collagenase 3 [1]): 49.1%
- Ki (Collagenase 3 [16]): 3.8 µM
- inhibition [3]: inactive
- inhibition [4]: 0%
- inhibition [5]: 25%
- inhibition (Neutrophil collagenase [2]): 17%
- inhibition [6]: 10%
- inhibition [7]: 22%
- IC50 (Interstitial collagenase): > 40 µM
- IC50 (Neutrophil collagenase [17]): > 40 µM
- Activity [8]: 92.7%
- Activity [9]: 83%
- Activity [10]: 96%
- Activity (Neutrophil collagenase [11]): 81.7%
- Activity [12]: 91.6%
- Activity (Collagenase 3 [13]): 44%
- Activity [14]: 107%
- Activity [15]: 105%

SMILES: Cc1ccc(CSc2nc3c(c(=O)[nH]2)CCC3)cc1
- Ki (Collagenase 3 [16]): 0.824 µM
- IC50 (Interstitial collagenase): > 40 µM
- IC50 (Neutrophil collagenase [17]): > 40 µM

SMILES: Cc1ccccc1S(=O)(=O)Nc1cc(=O)[nH]c(SCc2ccc(Cl)cc2)n1
- inhibition (Collagenase 3 [1]): 30.5%

SMILES: Cc1cc(=O)[nH]c(SCc2ccc(Cl)cc2)n1
- inhibition (Collagenase 3 [1]): 32.9%

SMILES: O=c1[nH]c(SCc2ccc(Cl)cc2)nc2c1C(Cc1ccccc1)CC2 (stereo not given)
- inhibition (Collagenase 3 [1]): 37.7%

SMILES: CC(=O)Nc1c(O)nc(SCc2ccc(Cl)cc2)nc1O
- inhibition (Collagenase 3 [1]): inactive

SMILES: O=c1[nH]c(SCCc2ccccc2)nc2c1CCC2
- inhibition (Collagenase 3 [1]): 7.7%

SMILES: Cc1cccc(CSc2nc3c(c(=O)[nH]2)CCC3)c1
- inhibition (Collagenase 3 [1]): 45.2%
